Shown are actives, neighbours in structure and some others; about 3.1% of the full set was active somewhere.
KCNK9 inh: inhibitors of human KCNK9 two-pore domain potassium channel; Q9NPC2; AID 488922; B-score at 10 µM; 1.2% of 310,000 active; HEK293 KCNK9, FluxOR thallium flux fluorescence; stronger effect = lower value;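 active = ratio B-score over 3 SD below the library mean, with starting fluorescence within 5 SD of its mean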;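 also: negative B-score means less thallium flux so channel inhibition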
hERG protect: shields human hERG channel from block by proarrhythmic agents; Q12809; 0.51% of 310,000 active; activation (rescue from dofetilide block), less the hit threshold, % at 10 µM; CHO-hERG, FluxOR thallium flux, dofetilide IC70 present;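 active = activation above the mean of controls blocked by dofetilide plus 5 SD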;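 also: thallium influx through hERG after potassium depolarization seen as dye fluorescence rise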
Target sequence (Q12809 whole entry, looked up): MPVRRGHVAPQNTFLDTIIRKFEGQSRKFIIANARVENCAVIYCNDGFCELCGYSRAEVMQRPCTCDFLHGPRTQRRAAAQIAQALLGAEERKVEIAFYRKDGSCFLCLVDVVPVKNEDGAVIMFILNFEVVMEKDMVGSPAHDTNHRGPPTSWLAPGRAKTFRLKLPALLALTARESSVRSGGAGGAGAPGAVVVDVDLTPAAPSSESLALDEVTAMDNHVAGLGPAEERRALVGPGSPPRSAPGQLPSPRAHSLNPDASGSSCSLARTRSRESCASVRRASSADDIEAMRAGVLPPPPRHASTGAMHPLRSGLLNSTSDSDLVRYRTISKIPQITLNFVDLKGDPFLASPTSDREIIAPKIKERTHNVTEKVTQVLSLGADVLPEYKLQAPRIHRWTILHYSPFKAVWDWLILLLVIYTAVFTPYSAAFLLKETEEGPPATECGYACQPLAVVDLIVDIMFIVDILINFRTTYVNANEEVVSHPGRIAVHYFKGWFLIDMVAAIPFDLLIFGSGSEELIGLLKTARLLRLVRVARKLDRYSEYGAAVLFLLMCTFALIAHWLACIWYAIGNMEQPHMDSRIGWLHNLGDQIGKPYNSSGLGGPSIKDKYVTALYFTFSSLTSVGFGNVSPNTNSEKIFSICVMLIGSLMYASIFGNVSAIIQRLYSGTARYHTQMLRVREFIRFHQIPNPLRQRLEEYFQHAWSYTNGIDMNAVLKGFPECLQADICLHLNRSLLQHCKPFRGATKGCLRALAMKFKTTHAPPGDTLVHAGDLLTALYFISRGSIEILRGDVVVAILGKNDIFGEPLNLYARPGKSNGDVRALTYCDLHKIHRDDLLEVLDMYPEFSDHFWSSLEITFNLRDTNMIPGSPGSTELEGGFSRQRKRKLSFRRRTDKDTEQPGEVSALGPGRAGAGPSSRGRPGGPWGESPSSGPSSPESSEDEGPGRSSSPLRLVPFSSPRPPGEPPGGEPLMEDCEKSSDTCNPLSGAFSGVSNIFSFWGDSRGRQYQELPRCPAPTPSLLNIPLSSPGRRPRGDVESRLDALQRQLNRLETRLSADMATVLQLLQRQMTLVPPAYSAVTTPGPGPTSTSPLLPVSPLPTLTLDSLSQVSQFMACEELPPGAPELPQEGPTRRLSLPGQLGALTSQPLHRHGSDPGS
KCNQ1 pot: potentiators or activators of human KCNQ1 potassium channel; P51787; CHO-K1 KCNQ1, thallium flux FluxOR fluorescence; stronger effect = higher value; B-score at 10 µM; 0.35% of 310,000 active; AID 2648;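 active = fluorescence ratio B-score, a plate-corrected score, at least three library SD, with initial intensity B-score within 5 SD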
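assay system = CHO-K1 cells stably expressing KCNQ1 | medium = assay buffer, equal DMSO in all wells | timing = 37 °C overnight plating, 90-min dark dye load, 20-min compound pretreatment | measured by = kinetic FluxOR thallium fluorescence, 10-s 1-Hz baseline, 110-s post-stimulus read | measure = fluorescence change relative to baseline, converted to B score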
KCNK3 inh: human KCNK3 channel inhibition, primary screen; O14649; CHO-KCNK3 thallium flux, FluxOR fluorescence; stronger effect = lower value; B-score at 10 µM; 0.84% of 340,000 active; AID 602410;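 active = B-score under library mean minus 4 SD, starting fluorescence ratio at most library mean plus 5 SD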;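 also: more negative B-score means stronger inhibition of thallium flux through KCNK3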
KCNQ1 block: blocks the human KCNQ1 potassium channel | P51787 | CHO-K1 KCNQ1, FluxOR thallium flux fluorescence; stronger effect = higher value | B-score at 10 µM | 1.3% of 310,000 active;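 active = compounds whose thallium flux B-score, printed positive for inhibition, exceeds three library SD while starting fluorescence stays within three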;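 also: channel opened by potassium depolarization with thallium stimulus after 20 min compound exposure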
* marks the source's active call; other numbers are inactive results; i = inactive; · = no result shown.

SMILES	KCNK9 inh	hERG protect	KCNQ1 pot	KCNK3 inh	KCNQ1 block
CCCCNC(=O)CCn1c(=O)c2ccccc2n(Cc2ccc(F)cc2)c1=O	i	-3.4	i	i	i
Clc1ccc(C[n+]2cc(-c3ccccc3)n3c2CCCCC3)c(Cl)c1	i	-21.5	i	i	i
COc1ccc(-c2oc3c(CC=C(C)C)c(O[C@@H]4O[C@H](CO)[C@@H](O)[C@H](O)[C@H]4O)cc(O)c3c(=O)c2O[C@@H]2O[C@@H](C)[C@H](O)[C@@H](O)[C@H]2O)cc1	i	-7.1	i	·	i
COc1ccccc1C=NNC(=O)c1ccccc1OCCOc1ccccc1	·	·	·	-10.2*	·
COc1ccc(C(=O)NC(=S)NNC(=O)c2ccc(C)cc2)cc1	i	-6.3	13*	i	i
CCC1C(=O)CC(c2ccc([N+](=O)[O-])cc2)NC1c1ccc([N+](=O)[O-])cc1 (configuration not stated)	i	-15.4	i	i	8*
N#C/C(=C(/O)c1ccco1)c1nc2ccccc2s1	i	-8.7	i	i	i
O=C(Nc1ccccc1F)C(=O)Nc1cccc2ccccc12	i	-1.6	i	i	i
Cc1cc(C)nc(NC(=O)c2cccc(Cl)c2)n1	i	-7.7	i	i	i
CC(C)Cn1c(N)c(C(=O)CSc2cc(Cl)ccc2Cl)c(=O)n(C)c1=O	i	-10.4	i	·	i
Cc1ccc2nc(SCCCCOc3ccccc3)[nH]c2c1	i	-2.4	i	-9.92*	i
CCNc1nc(NCC)n2c(SCC(=O)Nc3ccccc3)nnc2n1	i	6.5*	i	i	i
CCOC(=O)C1=C(C)Nc2sc(C(=O)c3ccc(OC)cc3)c(N)c2C1c1ccc(C(=O)OC)cc1 (configuration not stated)	-6.73*	-9.7	i	i	i
Cc1cccc(C(=O)NC(=S)N2CCc3ccccc3C2)c1	i	21.1*	13*	i	i
O=C(CN1C(=O)CCC1=O)Nc1ccc(Cc2ccc(NC(=O)CN3C(=O)CCC3=O)cc2)cc1	i	-5.9	i	i	i
COC1(OC)C(/C=C/c2ccc(Cl)cc2)C(C#N)(C#N)C1(OC)OC (configuration not stated)	i	-4.8	i	i	10*
Oc1c(N=NC(=S)Nc2ccccc2F)c2ccccc2n1Cc1ccccc1Cl	i	21.2*	10*	i	i
Cc1ccc(S(=O)(=O)NC(=O)NCC2CCN(S(=O)(=O)c3ccccc3)CC2)cc1	i	2.3	i	i	i
CNC(=O)C(=O)NCC1OCCCN1S(=O)(=O)c1ccc(F)cc1C (configuration not stated)	i	-2.6	i	i	i
O=C(COc1ccccc1)NC(=S)Nc1ccc(Br)cn1	i	-5.7	22*	i	i
COc1cccc(=O)c2c(C)n(-c3ccc(C(=O)O)cc3)c(C)c12	i	-6.2	i	i	i
CC(=O)O[C@@H]1[C@@H](O)[C@@H](O)[C@H](Oc2c(-c3ccc(O)cc3)oc3c(CC=C(C)C)c(O)cc(O)c3c2=O)O[C@H]1C	i	-38.0	i	·	6*
COc1ccc(C(=O)N/N=C/c2ccc(OC(=O)c3ccccc3)cc2)cc1	i	1.9	i	i	i
COc1ccc(S(=O)(=O)N(C)C)cc1NCC(=O)Nc1cccc2ccccc12	-7.37*	-14.5	i	i	i
O=C(CSCc1cccc(Cl)c1)NCc1ccc2c(c1)OCO2	i	-11.3	i	i	i
SMILES	KCNK9 inh	hERG protect	KCNQ1 pot	KCNK3 inh	KCNQ1 block
CN(C)c1ccc(N=Cc2nc(-c3ccccc3)oc2OC(=O)c2cccc(Br)c2)cc1	-6.59*	-7.2	i	i	i
CCOC(=O)c1c(C)n(-c2ccc(C)cc2)c2ccc(OCC(O)CNCC3CCCO3)cc12 (configuration not stated)	i	-41.7	i	i	7*
CSc1ccc(CN(C)Cc2cc(=O)oc3c(C)c(C)ccc23)cc1	i	-15.2	i	i	7*
COc1ccc(-n2c(C)c(C)c3c(NCCN(C)C)ncnc32)cc1	i	-3.6	i	i	i
CCC/C=C(\CCC)C(NC(=O)c1ccc(C(F)(F)F)cc1)c1ccccc1 (configuration not stated)	i	-12.2	i	·	6*
CC(C)NC(=S)NCc1cccnc1	i	-3.0	i	i	i
O=C(NC12CC3CC(CC(C3)C1)C2)c1cc([N+](=O)[O-])ccc1N1CCOCC1	i	-12.3	i	i	7*
COc1ccc(CCC(C)Nc2cccc(F)c2)cc1 (configuration not stated)	-6.6*	-8.2	i	i	i
O=S(=O)(c1cccc(-c2nnc(SCc3ccc(Cl)cc3)o2)c1)N1CCCCC1	-7.21*	-5.9	i	i	i
Cn1ccc2cc(-c3csc(N4CCC(C(N)=O)CC4)n3)ccc21	·	·	·	i	·
Cc1ccc(/C=C2/SC(=S)N(CCCC(=O)Nc3cc([N+](=O)[O-])ccc3O)C2=O)cc1	i	-6.2	i	i	7*
COc1ccc(OCCN2CCCC2)cc1Nc1nnc(Cl)c(Nc2ccccc2S(C)(=O)=O)n1	·	·	·	i	·
Cc1ccc(-n2c(SCC(=O)N(C)C3CCS(=O)(=O)C3)nc3ccccc3c2=O)c(C)c1 (configuration not stated)	·	·	·	-9.18*	·
CCC(=O)Nc1cccc(C2=NOC3(C2)C[C@H](C(N)=O)N(C(=O)CC#N)C3)c1 (some centres not stated)	i	6.2*	i	i	i
O=C(O)CN1C(=O)/C(=C\c2ccccc2OCc2ccc(Cl)cc2Cl)SC1=S	i	-6.4	i	i	i
CCc1nc(C)c(C(=O)N2CCCC(C(=O)Nc3cccc(-c4cccc(C)c4)c3)C2)o1 (configuration not stated)	i	-8.4	i	i	i
CCN1C(=O)c2cccc3c(Cl)ccc(c23)C1=O	i	-4.8	i	i	i
C=CCc1cccc(Cl)c1OCCON1C(=O)CCC1=O	i	-12.8	i	i	i
COc1ccc(CCNC2CC(=O)N(CCc3ccccc3)C2=O)cc1 (configuration not stated)	i	7.1*	i	i	i

Assay outcomes: PubChem BioAssay, Johns Hopkins Ion Channel Center
